The test system of one assay is HCT-116. The assay can be described thus: Growth inhibition of human HCT-116 cells at 10 uM incubated for 24 hrs by MTT assay relative to control. It is filed as functional. The note with it: read-out: GI. Put shortly:
(§1)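 Cells seeded at 1 × 10^4 per well, cultured overnight, then exposed to 10 μM compound or DMSO (negative control) for 24 h. After a PBS wash, MTT (2 mg/ml) was added for 4 h at 37°C and formazan dissolved in DMSO. OD read at 570 nm. Growth inhibition = 1 − (OD treated/OD control); at least three independent experiments.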

A further assay has as its system HT-29. The assay can be described thus: Growth inhibition of human HT-29 cells at 10 uM incubated for 24 hrs by MTT assay relative to control. It is filed as functional. As to conditions: read-out: GI. Put shortly: as §1
A general note: Tetrazolium assays rely on reduction of a dye to a coloured formazan, in cell work by metabolically active cells.

Another assay has as its system K562. The assay is described as follows: Growth inhibition of human K562 cells at 10 uM incubated for 24 hrs by MTT assay relative to control. The note with it: read-out: GI. The class given is functional. A digest of the protocol: as §1
A further assay concerns KG-1. The assay is described as follows: Growth inhibition of human KG-1 cells at 10 uM incubated for 24 hrs by MTT assay relative to control. It is filed as functional. As to conditions: KG-1, 24 h. Put shortly: as §1
Assay [1] has as its system A498. The assay is described as follows: Growth inhibition of human A498 cells at 10 uM incubated for 24 hrs by MTT assay relative to control. It is filed as functional. The note with it: read-out: GI. A digest of the protocol: as §1
The test system of assay [2] is CAKI-1. The assay is described as follows: Growth inhibition of human CAKI-1 cells at 10 uM incubated for 24 hrs by MTT assay relative to control. It is filed as functional. The note with it: read-out: GI. Put shortly: as §1
Assay [3] relates to A498. The assay is described as follows: Antiproliferative activity against human A498 cells assessed as cell growth inhibition incubated for 24 hrs by MTT assay. The class given is functional, cell-based. The note with it: A498, 24 h.
Assay [4] deals with CAKI-1. The assay is described as follows: Antiproliferative activity against human CAKI-1 cells assessed as cell growth inhibition incubated for 24 hrs by MTT assay. The class given is functional, cell-based. The note with it: CAKI-1, 24 h.
In another assay the target is Histone deacetylase 1 (Homo sapiens, UniProt Q13547). The assay is described as follows: Inhibition of human full-length recombinant HDAC1 preincubated for 5 mins followed by HDAC substrate addition and further incubated for 45 mins by fluorescence microplate reader assay.
Sequence of Histone deacetylase 1 (Q13547 whole entry): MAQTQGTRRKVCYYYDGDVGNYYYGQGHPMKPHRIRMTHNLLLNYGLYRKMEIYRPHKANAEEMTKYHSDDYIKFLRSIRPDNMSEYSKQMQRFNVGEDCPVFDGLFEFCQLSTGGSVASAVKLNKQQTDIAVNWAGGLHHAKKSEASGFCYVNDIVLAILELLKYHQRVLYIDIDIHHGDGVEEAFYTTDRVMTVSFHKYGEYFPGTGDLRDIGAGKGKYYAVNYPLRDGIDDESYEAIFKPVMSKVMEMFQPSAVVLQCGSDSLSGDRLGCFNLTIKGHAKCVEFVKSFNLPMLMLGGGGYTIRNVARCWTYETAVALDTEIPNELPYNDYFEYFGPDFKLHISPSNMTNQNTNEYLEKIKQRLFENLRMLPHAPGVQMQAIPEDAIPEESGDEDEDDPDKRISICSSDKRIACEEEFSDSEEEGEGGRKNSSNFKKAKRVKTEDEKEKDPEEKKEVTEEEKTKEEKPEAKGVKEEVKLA
The target in assay [5] is T1, Histone deacetylase 2 (Homo sapiens, UniProt Q92769). The assay is described as follows: Inhibition of human full-length recombinant HDAC2 preincubated for 5 mins followed by HDAC substrate addition and further incubated for 45 mins by fluorescence microplate reader assay.
T1 sequence (Q92769 whole entry): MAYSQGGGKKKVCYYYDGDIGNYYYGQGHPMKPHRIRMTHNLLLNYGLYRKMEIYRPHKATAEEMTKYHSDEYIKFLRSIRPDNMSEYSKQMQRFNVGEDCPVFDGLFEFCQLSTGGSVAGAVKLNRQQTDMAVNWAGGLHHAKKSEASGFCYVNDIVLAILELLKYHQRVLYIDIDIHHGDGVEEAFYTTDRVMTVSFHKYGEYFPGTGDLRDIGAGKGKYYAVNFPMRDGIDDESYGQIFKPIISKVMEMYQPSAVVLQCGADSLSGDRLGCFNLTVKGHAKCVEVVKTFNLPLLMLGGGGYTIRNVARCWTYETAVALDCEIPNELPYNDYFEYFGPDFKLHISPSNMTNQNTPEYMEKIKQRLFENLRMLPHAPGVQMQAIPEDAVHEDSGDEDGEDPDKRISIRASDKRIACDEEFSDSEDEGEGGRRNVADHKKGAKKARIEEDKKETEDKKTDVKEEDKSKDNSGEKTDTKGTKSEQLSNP
In another assay the target is Histone deacetylase 3 (Homo sapiens, UniProt O15379). The assay is described as follows: Inhibition of human full-length recombinant HDAC3 preincubated for 5 mins followed by HDAC substrate addition and further incubated for 45 mins by fluorescence microplate reader assay.
Sequence of Histone deacetylase 3 (O15379 whole entry): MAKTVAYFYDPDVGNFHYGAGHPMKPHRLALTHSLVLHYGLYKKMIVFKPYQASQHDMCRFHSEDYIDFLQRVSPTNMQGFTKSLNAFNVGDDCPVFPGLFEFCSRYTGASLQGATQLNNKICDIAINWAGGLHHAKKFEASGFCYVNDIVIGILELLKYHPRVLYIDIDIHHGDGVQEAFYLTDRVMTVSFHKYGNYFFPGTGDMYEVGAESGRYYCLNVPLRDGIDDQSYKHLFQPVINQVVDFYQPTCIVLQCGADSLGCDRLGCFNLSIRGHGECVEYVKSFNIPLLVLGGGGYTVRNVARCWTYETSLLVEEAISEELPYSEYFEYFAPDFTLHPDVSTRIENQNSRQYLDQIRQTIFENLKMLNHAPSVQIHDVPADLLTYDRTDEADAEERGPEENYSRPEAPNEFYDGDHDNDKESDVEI
Assay [6] deals with T2, Protein deacetylase HDAC6 (Homo sapiens, UniProt Q9UBN7).
T2 sequence (Q9UBN7 whole entry): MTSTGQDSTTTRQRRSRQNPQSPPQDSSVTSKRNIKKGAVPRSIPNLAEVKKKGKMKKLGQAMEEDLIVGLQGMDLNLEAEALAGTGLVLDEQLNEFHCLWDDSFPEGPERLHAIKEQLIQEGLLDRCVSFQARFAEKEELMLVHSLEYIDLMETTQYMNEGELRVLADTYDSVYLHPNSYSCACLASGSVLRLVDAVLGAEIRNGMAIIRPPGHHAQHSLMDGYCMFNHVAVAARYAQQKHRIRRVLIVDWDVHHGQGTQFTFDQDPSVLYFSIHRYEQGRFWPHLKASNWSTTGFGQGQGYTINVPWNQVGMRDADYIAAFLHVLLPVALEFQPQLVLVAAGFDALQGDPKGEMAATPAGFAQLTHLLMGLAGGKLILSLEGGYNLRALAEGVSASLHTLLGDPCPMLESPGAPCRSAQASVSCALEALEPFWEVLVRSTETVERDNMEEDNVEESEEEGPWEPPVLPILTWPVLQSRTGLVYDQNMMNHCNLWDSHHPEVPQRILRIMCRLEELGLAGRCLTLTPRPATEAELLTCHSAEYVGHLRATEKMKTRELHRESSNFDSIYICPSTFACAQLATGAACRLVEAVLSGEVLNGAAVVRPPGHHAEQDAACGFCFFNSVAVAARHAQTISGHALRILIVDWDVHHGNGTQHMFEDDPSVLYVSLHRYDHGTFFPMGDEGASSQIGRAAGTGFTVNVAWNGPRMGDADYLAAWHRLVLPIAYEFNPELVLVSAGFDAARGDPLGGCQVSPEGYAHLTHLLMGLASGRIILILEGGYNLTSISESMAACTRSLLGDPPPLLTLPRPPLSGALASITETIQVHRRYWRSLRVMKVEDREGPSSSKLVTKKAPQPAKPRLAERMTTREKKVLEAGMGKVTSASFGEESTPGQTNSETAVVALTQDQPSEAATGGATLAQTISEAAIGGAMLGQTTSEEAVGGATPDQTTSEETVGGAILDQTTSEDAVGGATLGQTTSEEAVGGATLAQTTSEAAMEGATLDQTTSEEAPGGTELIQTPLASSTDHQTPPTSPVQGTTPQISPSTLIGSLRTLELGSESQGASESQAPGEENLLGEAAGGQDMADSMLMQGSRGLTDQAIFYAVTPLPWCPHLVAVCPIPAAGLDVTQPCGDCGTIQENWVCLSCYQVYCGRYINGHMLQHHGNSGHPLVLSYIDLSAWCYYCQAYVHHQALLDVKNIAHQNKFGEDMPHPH
The assay is described as follows: Inhibition of human full-length recombinant HDAC6 preincubated for 5 mins followed by HDAC substrate addition and further incubated for 45 mins by fluorescence microplate reader assay.

A further assay concerns the target T3, Histone deacetylase 8 (Homo sapiens, UniProt Q9BY41).
T3 sequence (Q9BY41 whole entry): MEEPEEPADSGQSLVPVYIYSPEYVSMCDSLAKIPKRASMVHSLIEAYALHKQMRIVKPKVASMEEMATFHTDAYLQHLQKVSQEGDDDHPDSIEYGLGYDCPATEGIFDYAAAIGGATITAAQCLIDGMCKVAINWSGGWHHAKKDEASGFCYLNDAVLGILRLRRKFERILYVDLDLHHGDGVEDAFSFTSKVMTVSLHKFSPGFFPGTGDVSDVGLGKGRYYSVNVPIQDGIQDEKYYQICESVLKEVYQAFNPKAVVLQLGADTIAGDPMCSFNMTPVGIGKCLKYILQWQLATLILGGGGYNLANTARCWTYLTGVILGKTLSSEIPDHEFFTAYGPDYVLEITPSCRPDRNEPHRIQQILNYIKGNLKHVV
The assay can be described thus: Inhibition of human full-length recombinant C-terminal His-tagged HDAC8 expressed in baculovirus infected Sf9 insect cells preincubated for 5 mins followed by HDAC substrate addition and further incubated for 45 mins by fluorescence microplate reader assay.

Assay [7] addresses T4, Focal adhesion kinase 1 (Homo sapiens, UniProt Q05397). The assay can be described thus: Inhibition of FAK (unknown origin) by FRET-based Z'-Lyte assay. Put shortly:
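Recombinant FAK kinase activity measured with the FRET-based Z'-LYTE format; the same platform was used for a kinase panel (FAK, FLT, FRK, IGF-1R, BTK). IC50 values determined.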
Target sequence in this assay (Q05397 whole entry): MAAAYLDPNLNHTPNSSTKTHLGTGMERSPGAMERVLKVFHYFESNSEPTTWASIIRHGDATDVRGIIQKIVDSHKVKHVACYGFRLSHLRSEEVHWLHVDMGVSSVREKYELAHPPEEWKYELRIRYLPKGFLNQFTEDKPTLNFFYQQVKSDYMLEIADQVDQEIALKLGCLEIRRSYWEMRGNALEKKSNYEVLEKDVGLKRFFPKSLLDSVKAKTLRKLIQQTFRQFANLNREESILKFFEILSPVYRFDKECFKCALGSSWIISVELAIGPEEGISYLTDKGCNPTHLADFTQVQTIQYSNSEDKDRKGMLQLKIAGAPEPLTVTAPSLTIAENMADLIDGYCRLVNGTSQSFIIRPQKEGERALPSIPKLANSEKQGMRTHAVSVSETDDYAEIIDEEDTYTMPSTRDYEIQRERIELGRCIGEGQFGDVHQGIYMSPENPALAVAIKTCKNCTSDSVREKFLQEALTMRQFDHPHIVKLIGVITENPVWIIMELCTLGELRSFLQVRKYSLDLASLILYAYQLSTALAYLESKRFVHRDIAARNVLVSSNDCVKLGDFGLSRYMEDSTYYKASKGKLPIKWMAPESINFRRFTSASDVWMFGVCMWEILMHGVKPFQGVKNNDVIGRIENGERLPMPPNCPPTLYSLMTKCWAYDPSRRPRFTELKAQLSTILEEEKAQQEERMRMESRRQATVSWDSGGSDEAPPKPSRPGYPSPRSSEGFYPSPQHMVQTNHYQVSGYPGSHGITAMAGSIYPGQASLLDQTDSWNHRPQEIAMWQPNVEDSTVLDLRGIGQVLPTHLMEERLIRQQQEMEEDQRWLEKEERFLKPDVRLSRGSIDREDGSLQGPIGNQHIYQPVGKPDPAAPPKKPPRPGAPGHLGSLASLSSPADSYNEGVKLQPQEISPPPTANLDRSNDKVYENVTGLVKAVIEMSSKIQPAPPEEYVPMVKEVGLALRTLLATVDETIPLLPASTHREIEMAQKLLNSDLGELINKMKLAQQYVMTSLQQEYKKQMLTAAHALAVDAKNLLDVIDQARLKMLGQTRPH

Assay [8] deals with T1, Histone deacetylase 2. The assay is described as follows: Inhibition of HDAC2 in human A498 cells assessed as reduction in HDAC2 expression by Western blot analysis. The class given is cell-based. Put shortly: (§2)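 40 μg protein (Bradford) resolved by SDS-PAGE, transferred to PVDF, blocked 1 h in milk or BSA. Primary antibody overnight, HRP secondary 1 h, ECL detection; β-actin as loading control.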
For orientation: In western blotting, separated proteins are transferred to a membrane and probed.

In assay [9] the target is T1, Histone deacetylase 2. The assay can be described thus: Inhibition of HDAC2 in human CAKI-1 cells assessed as reduction in HDAC2 expression by Western blot analysis. The class given is cell-based. Put shortly: as §2
The target of assay [10] is T4, Focal adhesion kinase 1. The assay is described as follows: Inhibition of FAK in human A498 cells assessed as reduction in FAK phosphorylation by Western blot analysis. The class given is cell-based. Put shortly:
as §2
Target sequence in this assay (Q05397 2-1052 limits assumed): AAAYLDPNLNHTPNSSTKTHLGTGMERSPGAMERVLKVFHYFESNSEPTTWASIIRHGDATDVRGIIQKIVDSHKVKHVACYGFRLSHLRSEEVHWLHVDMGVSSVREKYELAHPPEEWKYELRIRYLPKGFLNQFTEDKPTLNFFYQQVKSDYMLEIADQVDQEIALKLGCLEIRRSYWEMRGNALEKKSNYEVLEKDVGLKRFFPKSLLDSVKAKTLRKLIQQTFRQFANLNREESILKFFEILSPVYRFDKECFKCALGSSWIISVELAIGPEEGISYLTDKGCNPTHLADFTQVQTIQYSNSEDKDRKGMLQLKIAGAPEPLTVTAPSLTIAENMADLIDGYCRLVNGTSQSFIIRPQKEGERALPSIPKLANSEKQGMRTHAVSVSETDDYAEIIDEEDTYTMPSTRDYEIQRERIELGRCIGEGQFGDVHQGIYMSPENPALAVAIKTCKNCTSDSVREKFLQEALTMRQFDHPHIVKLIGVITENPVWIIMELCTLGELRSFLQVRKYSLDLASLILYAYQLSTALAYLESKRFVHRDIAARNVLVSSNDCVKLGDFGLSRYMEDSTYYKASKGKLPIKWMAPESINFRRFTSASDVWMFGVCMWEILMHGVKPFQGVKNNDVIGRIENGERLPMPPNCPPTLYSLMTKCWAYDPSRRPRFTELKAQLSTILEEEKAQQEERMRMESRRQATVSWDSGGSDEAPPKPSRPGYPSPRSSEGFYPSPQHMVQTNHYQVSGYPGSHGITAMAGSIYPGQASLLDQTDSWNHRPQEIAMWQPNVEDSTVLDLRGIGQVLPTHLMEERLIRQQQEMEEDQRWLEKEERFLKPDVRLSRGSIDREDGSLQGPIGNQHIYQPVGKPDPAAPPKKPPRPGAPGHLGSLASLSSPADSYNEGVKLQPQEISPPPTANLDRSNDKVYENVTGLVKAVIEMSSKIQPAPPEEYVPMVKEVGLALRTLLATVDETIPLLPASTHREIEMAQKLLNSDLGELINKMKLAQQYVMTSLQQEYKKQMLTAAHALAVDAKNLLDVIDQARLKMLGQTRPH

In assay [11] the target is T4, Focal adhesion kinase 1. The assay is described as follows: Inhibition of FAK in human CAKI-1 cells assessed as reduction in FAK phosphorylation by Western blot analysis. It is filed as cell-based. Put shortly: as §2
Target sequence in this assay (Q05397 2-1052 limits assumed): as above

One may read the IC50 as the point on the concentration scale where inhibition reaches its midpoint.

Calls of active or inactive are those of the source. The rule behind the calls is not given here.

Regarding `C=CCn1c(SCCCCCC(=O)Nc2ccccc2N)nnc1-c1ccncc1`, the inhibition of growth at 10 µM in the assay with HCT-116 amounted to 90.5%; in the assay with HT-29, 95.5%; with K562, 86.4%; in the assay with A498 [1] it was 97.7%; in the assay on CAKI-1 [2], 95.4%. The compound further returned an inhibition in vitro at 10 µM with KG-1 of 94.2%. Moreover, the IC50 with A498 [3] came to 1190 nM; with CAKI-1 [4], 1340 nM; at Histone deacetylase 1 it was 31 µM; at Histone deacetylase 2 [5] it was 1400 nM; on Histone deacetylase 3, 11 µM; in [6], 9.79 µM. Besides, the half-maximal inhibitory concentration (IC50) on Histone deacetylase 8 was 5.86 µM; on Focal adhesion kinase 1 [7], 14.3 nM. The inhibition result at Histone deacetylase 2 [8], on Histone deacetylase 2 [9], on Focal adhesion kinase 1 [10] and on Focal adhesion kinase 1 [11] was “Active” each time.

(Values after ChEMBL document CHEMBL4823270, “A first-in-class anticancer dual HDAC2/FAK inhibitors bearing hydroxamates/benzamides capped by pyridinyl-1,2,4-triazoles” (Eur J Med Chem, 2021).)
